Experimental findings from article PMC11303814 (Nature Communications, 2024) are described below.

Positions count from the first letter of the chain named. Entries after “also recorded” stand apart in the source; their conditions may differ.

Common to all, as to assay type: cell-based
One assay addresses T1, wild-type rP2X7 (Rattus norvegicus, UniProt Q64663).
T1 sequence (Q64663 1-595): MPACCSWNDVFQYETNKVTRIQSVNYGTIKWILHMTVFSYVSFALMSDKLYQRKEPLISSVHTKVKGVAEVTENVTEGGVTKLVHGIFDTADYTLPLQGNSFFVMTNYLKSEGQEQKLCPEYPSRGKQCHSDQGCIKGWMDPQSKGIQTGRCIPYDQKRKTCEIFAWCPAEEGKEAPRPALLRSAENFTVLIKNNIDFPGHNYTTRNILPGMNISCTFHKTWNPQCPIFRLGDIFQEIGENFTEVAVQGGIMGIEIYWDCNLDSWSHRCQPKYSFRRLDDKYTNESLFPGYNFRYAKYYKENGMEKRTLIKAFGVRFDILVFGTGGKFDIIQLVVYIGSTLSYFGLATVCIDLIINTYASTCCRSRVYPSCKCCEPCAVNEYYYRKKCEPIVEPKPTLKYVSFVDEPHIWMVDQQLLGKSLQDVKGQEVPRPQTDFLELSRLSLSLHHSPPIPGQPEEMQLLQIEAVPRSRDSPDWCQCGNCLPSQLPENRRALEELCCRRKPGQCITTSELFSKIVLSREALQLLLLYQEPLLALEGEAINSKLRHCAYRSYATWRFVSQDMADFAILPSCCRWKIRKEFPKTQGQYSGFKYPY
Nature of the assay: TEVC efficacy experiments, wild-type rP2X7 in oocytes. The conditions noted are these: WT rP2X7, identical concentrations of ATP and BzATP. In outline: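 Oocytes expressing rP2X7 (~20 h after mRNA injection), TEVC in pH 7.4 HEPES/flufenamic acid buffer. Each oocyte first received 100 µM ATP as the normalization reference, then sequentially 50 µM ATP, 50 µM BzATP, 100 µM ATP and 100 µM BzATP, with buffer washout to baseline between applications. Normalized currents are from triplicates per concentration per construct; mean ± SD.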

A further assay addresses T2, rP2X7-R125A/I214A (Rattus norvegicus, UniProt Q64663, I214A/R125A).
T2 sequence (Q64663 1-595 R125A/I214A): T1 sequence (Q64663 1-595) with R125A, I214A
Nature of the assay: TEVC dose response. Particulars: read-out: EC50 (apparent affinity), mean ± SD, triplicate. Put shortly: (§1)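 TEVC was run on Xenopus oocytes ~20 h after injection of wild-type or mutant rP2X7 mRNA, in pH 7.4 HEPES buffer with 0.1 mM flufenamic acid. Receptors were facilitated at 100 µM before recording. Dilution series: ATP 1.5 mM–2 µM (7 points), BzATP 300–0.14 µM (8 points). Responses were normalized to the largest concentration, fitted by nonlinear regression for EC50, and averaged across triplicates (mean ± SD).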

A further assay has as its target T3, rP2X7-R125A/Q143A (Rattus norvegicus, UniProt Q64663, Q143A/R125A).
T3 sequence (Q64663 1-595 R125A/Q143A): T1 sequence (Q64663 1-595) with R125A, Q143A
Description: TEVC dose response. Particulars: read-out: EC50 (apparent affinity), mean ± SD, triplicate. Put shortly:
as §1

In another assay the target is T4, rP2X7 K127A (Rattus norvegicus, UniProt Q64663, K127A).
T4 sequence (Q64663 1-595 K127A): T1 sequence (Q64663 1-595) with K127A
Nature of the assay: TEVC dose response. Particulars: read-out: EC50 (apparent affinity), mean ± SD, triplicate. Put shortly: as §1

With BzATP, at wild-type rP2X7, the “efficacy (agonist character, current amplitude)” value is “full agonist; also recorded: greater inward current than ATP”. Also, the figures for the EC50 on rP2X7-R125A/I214A, on rP2X7-R125A/Q143A and on rP2X7 K127A were 14 ± 2 µM, 18 ± 4 µM and 2.9 ± 0.4 µM, respectively.

Consider `Nc1ncnc2c1ncn2[C@@H]1O[C@H](COP(=O)(O)OP(=O)(O)OP(=O)(O)O)[C@@H](O)[C@H]1O` [ATP], for which the “efficacy (agonist character, current amplitude)” value on wild-type rP2X7 is recorded as “partial agonist”. For the same compound, the figures for the EC50 on rP2X7-R125A/I214A, on rP2X7-R125A/Q143A and on rP2X7 K127A were 77 ± 10 µM, 114 ± 30 µM and 22 ± 3 µM, respectively.
